From ChEMBL document CHEMBL4017489, “Design, Synthesis, and Evaluation of New Selective NM23-H2 Binders as c-MYC Transcription Inhibitors via Disruption of the NM23-H2/G-Quadruplex Interaction” (J Med Chem, 2017)
Calls of active or inactive are those of the source. The rule behind the calls is not given here.

Experiments:
[1] = target: T1, Nucleoside diphosphate kinase B (Homo sapiens, UniProt P22392); test: Binding affinity to NM23-H2 (unknown origin) assessed as reduction in protein interaction with Pu22 c-myc G-quadruplex DNA after 1 hr by EMSA
SiHa [2] = test: Cell cycle arrest in human SiHa cells assessed as accumulation at G2/M phase at 2 uM after 6 hrs by propidium iodide staining based flow cytometry (reference value: 39 %); assay type: functional
How it was run: (§1)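 SiHa cells (2.0 × 10^5 per well) plated 24 h, then exposed to 2 μM compound or left untreated for 3, 6, 9, 12, 24, 36 or 48 h. Cells washed in PBS, fixed overnight in ice-cold 70% ethanol, treated with 20 μg/mL RNase A for 30 min at 37 °C, stained with PI, and read by flow cytometry at 488 nm. Phase percentages compared with untreated control; at least three experiments.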

[3] = target: T2, Nucleoside diphosphate kinase B (Homo sapiens, UniProt P22392, G113F); test: Binding affinity to N-terminal NT-647-NHS labeled NM23-H2 G113F mutant (unknown origin) after 30 mins by MST analysis
SiHa [4] = test: Cell cycle arrest in human SiHa cells assessed as accumulation at S phase at 2 uM after 36 hrs by propidium iodide staining based flow cytometry (reference value: 13 %); assay type: functional; how it was run: as §1
[5] = target: T1, Nucleoside diphosphate kinase B; test: Binding affinity to NM23-H2 in human SiHa cells assessed as disruption of protein interaction with c-myc G-quadruplex DNA by measuring decrease in c-MYC protein expresson at 1 to 2 uM after 48 hrs by Western blot analysis; assay type: cell-based
How it was run: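 SiHa cells treated 48 h; lysates (30 μg) on 10% SDS-PAGE, nitrocellulose, anti-c-MYC overnight at 4 °C, HRP secondary, chemiluminescence; β-actin internal control; three repeats.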

[6] = Antiproliferative activity against mouse primary mesangial cells at 0.5 to 2 uM up to 100 hrs by real-time cellular activity assay; assay type: cell-based; details: primary mesangial cell
How it was run: (§2)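 Impedance-based real-time cell analysis at 37 °C, 5% CO2: 100 μL of 20 000 cells/mL added over medium background, settled 20 min, dosed after 24 h; read every 2 min for 2 h, then every 15 min to end; three repeats.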

[7] = target: T1, Nucleoside diphosphate kinase B; test: Binding affinity to N-terminal NT-647-NHS labeled NM23-H2 (unknown origin) after 30 mins by MST analysis
How it was run: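 NM23-H2 N-terminally labeled with RED-NHS dye (20 μM protein, 30 min dark, RT), free dye removed; 200 nM labeled protein with compound from 500 μM, 16 twofold steps, 30 min RT in 50 mM Tris-HCl pH 7.4, 150 mM NaCl, 10 mM MgCl2, 0.05% Tween-20; KD at half-plateau.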

SiHa [8] = test: Cell cycle arrest in human SiHa cells assessed as accumulation at G0/G1 phase at 2 uM after 24 hrs by propidium iodide staining based flow cytometry (reference value: 48 %); assay type: functional
How it was run: (§3)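 SiHa cells plated 24 h, treated at 2 μM for 3–48 h; fixed in ice-cold 70% ethanol overnight, RNase A 20 μg/mL 37 °C 30 min, PI-stained, flow cytometry at 488 nm; phase percentages quantified; at least three experiments.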

SiHa [9] = test: Cell cycle arrest in human SiHa cells assessed as accumulation at S phase at 2 uM after 12 hrs by propidium iodide staining based flow cytometry (reference value: 13 %); assay type: functional; how it was run: as §1
SiHa [10] = test: Cell cycle arrest in human SiHa cells assessed as accumulation at G0/G1 phase at 2 uM after 36 hrs by propidium iodide staining based flow cytometry (reference value: 48 %); assay type: functional; how it was run: as §3
SiHa [11] = test: Induction of apoptosis in human SiHa cells assessed as early apoptotic cells at 0.5 uM after 48 hrs by Annexin V-FITC/propidium iodide based flow cytometric analysis (reference value: 1.4 %); assay type: functional
SiHa [12] = test: Antiproliferative activity against human SiHa cells after 48 hrs by MTT assay; assay type: functional, cell-based
[13] = target: T2, Nucleoside diphosphate kinase B; test: Binding affinity to NM23-H2 G113F mutant (unknown origin) by SPR analysis
SiHa [14] = test: Induction of apoptosis in human SiHa cells assessed as early apoptotic cells at 2 uM after 48 hrs by Annexin V-FITC/propidium iodide based flow cytometric analysis (reference value: 1.4 %); assay type: functional
SiHa [15] = test: Antiproliferative activity against human SiHa cells up to 100 hrs by real-time cellular activity assay; assay type: functional, cell-based; how it was run: as §2
SiHa [16] = test: Cell cycle arrest in human SiHa cells assessed as accumulation at G2/M phase at 2 uM after 9 hrs by propidium iodide staining based flow cytometry (reference value: 39 %); assay type: functional; how it was run: as §1
SiHa [17] = test: Induction of apoptosis in human SiHa cells assessed as increase in cleaved caspase-3 level after 48 hrs by Western blot analysis; assay type: functional, cell-based
How it was run: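 SiHa cells treated with 0, 0.5, 1.0 or 2.0 μM for 48 h and lysed for total protein. Caspase-3, cleaved caspase-3, PARP and cleaved PARP detected by Western blot (30 μg protein, 10% SDS-PAGE, HRP chemiluminescence). Bands quantified by densitometry; at least three experiments.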

SiHa [18] = test: Induction of apoptosis in human SiHa cells assessed as late apoptotic cells at 1 uM after 48 hrs by Annexin V-FITC/propidium iodide based flow cytometric analysis (reference value: 0.7 %); assay type: functional
SiHa [19] = test: Cell cycle arrest in human SiHa cells assessed as accumulation at sub-G1 phase at 2 uM after 12 hrs by propidium iodide staining based flow cytometry relative to control; assay type: functional; how it was run: as §1
[20] = Anticlonogenic activity against mouse primary mesangial cells at 0.03125 to 0.5 uM after 14 days by crystal violet staining based assay; assay type: ADME; details: primary mesangial cell, 336 h
How it was run: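 Colony formation: SiHa cells and primary cultured mouse mesangial cells exposed to 0.5, 0.25, 0.125, 0.0625 and 0.03125 μM for 14 days, DMSO as negative control; three repeats.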

Mus musculus = test: Toxicity in BALB/C nude mouse xenografted with human SiHa cells assessed as pain at 2.5 to 5 mg/kg, ip administered daily after 3 weeks; assay type: organism-based; details: in vivo, 504 h
How it was run: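 SiHa cells implanted in the right armpit of BALB/c nu/nu mice. At approximately 50 mm3, mice randomized (n = 8/group) to vehicle, compound 2.5 or 5.0 mg/kg, or doxorubicin 1.0 mg/kg, given ip daily for 3 weeks. Body weight and signs of pain, distress or discomfort monitored; tumors excised and weighed. Data given as mean ± SEM, t test against vehicle.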

SiHa [21] = test: Down regulation of cyclin D1 expression in human SiHa cells at 0.5 to 2 uM after 24 to 48 hrs by Western blot analysis; assay type: functional, cell-based
How it was run: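 SiHa cells (2.0 × 10^5) treated with compound at various concentrations for 24 or 48 h, then lysed at 4 °C. Protein measured by BCA; 30 μg run on 10% SDS-PAGE and transferred to nitrocellulose. Membranes blocked in 5% milk, probed with primary antibodies overnight at 4 °C, then HRP secondary for 2 h, and detected by chemiluminescence. Bands quantified by densitometry; at least three experiments.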

[22] = Binding affinity to N-terminal NT-647-NHS labeled NM23-H2 D121A mutant (unknown origin) after 30 mins by MST analysis; design: species or system Homo sapiens
SiHa [23] = test: Cell cycle arrest in human SiHa cells assessed as accumulation at sub-G1 phase at 2 uM after 36 hrs by propidium iodide staining based flow cytometry relative to control; assay type: functional; how it was run: as §1

T1 sequence (P22392 whole entry): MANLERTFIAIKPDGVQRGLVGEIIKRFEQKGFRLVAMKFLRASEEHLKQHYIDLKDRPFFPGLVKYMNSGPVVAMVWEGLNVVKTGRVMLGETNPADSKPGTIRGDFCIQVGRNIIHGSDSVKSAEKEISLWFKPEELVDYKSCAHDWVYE
T2 sequence (P22392 whole entry G113F): as the sequence (P22392 whole entry) above, with G113F counted along it

CN(C)CCCNc1cc2nc3n(c(=O)c2cc1F)CC/C3=C\c1ccc(OCc2ccccc2)cc1O
Activity [1]: Dose-dependent effect
Activity (SiHa [2]): 26%
Kd [3]: 13.5 µM
Activity (SiHa [4]): 0%
Activity [5]: Active
Activity [6]: Non-Toxic
Kd [7]: 2 µM
Activity (SiHa [8]): 22%
Activity (SiHa [9]): 11%
Activity (SiHa [10]): 1%
Activity (SiHa [11]): 11.8%
IC50 (SiHa [12]): 1.78 µM
Kd [13]: 15.5 µM
Activity (SiHa [14]): 4.8%
Activity (SiHa [15]): Dose-dependent effect
Activity (SiHa [16]): 21%
Activity (SiHa [17]): Dose-dependent effect
Activity (SiHa [18]): 10.6%
Activity (SiHa [19]): 8%
Activity [20]: Non-Toxic
Activity (Mus musculus): Non-Toxic
Activity (SiHa [21]): Active
Kd [22]: 94.1 µM
Activity (SiHa [23]): 99%
